Laboratory results: PubChem BioAssay
Records with an inconclusive call do not appear.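 Rule for the calls, unless noted: active = cell viability at or below a set limit in both duplicate runs, the limit being the all-compound median minus 4 SD (cut at about 23% in these data, passing the limit was not always enough); inconclusive = no clear call, values can overlap the other calls; inactive = the rest.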

What was measured:
[1] = OD615 S. cerevisiae growth inhibition, permissive medium, pilot counter-assay, permissive growth control for S. cerevisiae lifespan shortening project (AID 705;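 active = growth inhibition above 25% in both replicates, a cutoff set 3 SD above the mean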); conditions: OD615, 24 h, at 10 µM, hits give high values
Method in brief: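 Material: engineered DeaD yeast; compound dosing: one dose 10 µM, DMSO 0.25% final; measure: yeast growth inhibition indicated by reduced 24 h OD615; detection: OD615 turbidity read; incubation: cells pre-grown 4 h, then 24 h compound exposure, 30 °C humidified; medium: permissive synthetic complete medium with raffinose and galactose carbon sources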

[2] = Restrictive medium S. cerevisiae growth inhibition, OD615, pilot screen of yeast lifespan reduction project, restrictive growth control (AID 706;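 active = growth inhibition above a set limit, 3 SD over mean compound inhibition, in both replicates, cut at about 43% in these data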;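 note: modified DeaD lifespan yeast strain shifted to restrictive glucose medium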); conditions: OD615, 48 h, at 10 µM, hits give high values
Method in brief: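 material = engineered S. cerevisiae DeaD strain | medium = glucose-based CSMM-D restrictive medium | times = 4 h pre-incubation, 48 h exposure at 30 °C | technique = OD615 absorbance reading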

[3] = viability gain of MRP-1-high H69AR cells under doxorubicin, pilot screen, MRP-1 activator project, CellTiter-Glo, duplicate (AID 807;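 active = viability increase at or above a cutoff of the median across tested compounds plus 3 SD, cut at about 8.5% in these data, passing the limit was not always enough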;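 note: compound pretreatment 18-22 h then 72 h combined with doxorubicin; 0% = doxorubicin alone and 100% = vehicle without doxorubicin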); conditions: H69AR viability with doxorubicin, CellTiter-Glo luminescence; at 10 µM; hits give high values
[4] = growth suppression of beta-catenin knockout HCT116, pilot screen, human colon tumor cells (AID 823); conditions: CellTiter-Glo, 60 h, at 10 µM, hits give low values;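 note: 0% = wells killed by 20 µM Hyamine and 100% = untreated DMSO cell wells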
[5] = growth suppression of PTEN-deleted HCT116, pilot screen, cell-based, HCT116 clonal line, CellTiter-Glo (AID 824;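 active = viability at or below 27.92% in each of two runs, the all-compound median minus 4 SD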;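 note: 0% = 20 µM Hyamine control and 100% = vehicle cell control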); conditions: 60 h, at 10 µM, hits give low values
[6] = inhibitors of the yeast RAM network, pilot screen, dse1pr::URA3 reporter, 5-FOA selection (AID 869;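 active = inhibition over a set limit, the all-compound mean plus 3 SD, in both replicate runs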;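 note: 0% = DMSO wells with no growth and 100% = 10 µM 1-NA-PP1 with full growth; RAM network block rescues cells from 5-FOA so hits raise OD615 growth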); conditions: S. cerevisiae dse1pr::URA3 5-FOA growth, OD615, 2 d; at 10 µM; hits give high values; strain carries analog-sensitive mutant Cbk1 kinase
[7] = RAM signaling pathway blockade in yeast – S. cerevisiae, Pdr1DBD-CYC8 efflux-inhibited sensitized strain, primary screen (AID 1298;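 active = RAM network inhibition above 8.4% in each of two replicates, 3 SD over the compound average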;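 note: 0% = DMSO untreated cells without growth and 100% = 10 µM 1-NA-PP1 full growth; higher means more yeast growth rescued from 5-FOA killing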); conditions: S. cerevisiae cbk1-as DSE1-URA3 strain, 5-FOA growth OD615, 2 d; at 50 µM; hits give high values

Cn1cc(SCC(=O)Nc2ccc3c(c2)OCO3)c2ccccc21
inactive: growth inhibition [1] -6.75% | growth inhibition [2] -9.39% | viability increase [3] -2.72% | viability [4] 100% | viability [5] 92.9% | inhibition [6] 1.69% | RAM network inhibition [7] 2.23%

CC(C)c1cc(NC(=O)CSc2nnc(-c3ccccc3F)n2C)on1
inactive: growth inhibition [1] -6.68% | growth inhibition [2] 2.08% | viability increase [3] 0.77% | viability [4] 98% | viability [5] 101% | inhibition [6] 0.705% | RAM network inhibition [7] 3.69%

COc1ccc(CCNC(=O)CC2Oc3ccc(Cl)cc3NC2=O)cc1OC (configuration not stated)
inactive: growth inhibition [1] -0.31% | growth inhibition [2] -7.26% | viability increase [3] -0.06% | viability [4] 96.2% | viability [5] 97.6% | inhibition [6] 1.17% | RAM network inhibition [7] 5.03%

COC(=O)c1ccc(OCC(O)CN(CC(C)C)CC(C)C)cc1 (configuration not stated)
inactive: growth inhibition [1] -3.55% | growth inhibition [2] -4.33% | viability increase [3] -1.4% | viability [4] 76.1% | viability [5] 86.4% | inhibition [6] 1.47% | RAM network inhibition [7] 2.82%

C(#Cc1ccc(C#CCN2CCOCC2)cc1)CN1CCOCC1
inactive: growth inhibition [1] -17.1% | growth inhibition [2] -9.67% | viability increase [3] -0.83% | viability [4] 85.8% | viability [5] 87.2% | inhibition [6] 1.15% | RAM network inhibition [7] 3.18%

Cc1ccc(-n2c(C)cc(C(=O)OCC(=O)N(C)C3CCS(=O)(=O)C3)c2C)cc1 (configuration not stated)
inactive: growth inhibition [1] -15.9% | growth inhibition [2] -17.3% | viability increase [3] -1.95% | viability [4] 91.7% | viability [5] 91.1% | inhibition [6] 0.955% | RAM network inhibition [7] 8.11%

O=C(Nc1ccccc1)c1ccccc1O
inactive: growth inhibition [1] 1.28% | growth inhibition [2] 13.7% | viability increase [3] -1.14% | viability [4] 92.2% | viability [5] 83.2% | inhibition [6] -0.42% | RAM network inhibition [7] -1.46%

CC(CCc1ccccc1)NC(=O)C1CCN(c2nnc(-n3cccc3)s2)CC1 (configuration not stated)
inactive: growth inhibition [1] -2.63% | growth inhibition [2] -7.45% | viability increase [3] -0.45% | viability [4] 95.9% | viability [5] 88.5% | inhibition [6] 4.55% | RAM network inhibition [7] 4.94%

COc1ccc(N2C(=O)C3CCCN3C2c2ccccc2OC)cc1 (configuration not stated)
inactive: growth inhibition [1] 2.4% | growth inhibition [2] -3.83% | viability increase [3] -3.2% | viability [4] 103% | viability [5] 97.4% | inhibition [6] 0.02% | RAM network inhibition [7] 0.12%

COc1ccc(C(=O)Nc2ccc(S(=O)(=O)N3CCCCC3C)cc2)c(OC)c1OC (configuration not stated)
inactive: growth inhibition [1] -3.56% | growth inhibition [2] -3.8% | viability increase [3] -0.18% | viability [4] 91.2% | viability [5] 96.1% | inhibition [6] 0.03% | RAM network inhibition [7] 1.24%

Cn1c(=O)c2c(SCc3cccnc3)nc(C3CC3)nc2n(C)c1=O
inactive: growth inhibition [1] 1.77% | growth inhibition [2] -1.23% | viability increase [3] 0.27% | viability [4] 94.5% | viability [5] 83.4% | inhibition [6] -0.18% | RAM network inhibition [7] -1.65%

NC(=O)CSc1ncc(-c2ccccc2)[nH]1
inactive: growth inhibition [1] -4.49% | growth inhibition [2] -3.75% | viability increase [3] -3.58% | viability [4] 101% | viability [5] 93.7% | inhibition [6] 0.715% | RAM network inhibition [7] 4.43%

CCOc1cccc(-c2nc(C(N)=O)c3[nH]c(=O)n(-c4cccc(Cl)c4)c3n2)c1O
inactive: growth inhibition [1] -2.52% | growth inhibition [2] -7.1% | viability increase [3] -2.06% | viability [4] 101% | viability [5] 93.1% | inhibition [6] 0.85% | RAM network inhibition [7] 2.67%

CC1C(c2ccccc2)=[N+]([O-])C2(CCCC2)N1O (configuration not stated)
inactive: growth inhibition [1] -2.46% | growth inhibition [2] -6.78% | viability increase [3] -3.01% | viability [4] 97% | viability [5] 96.6% | inhibition [6] 1.53% | RAM network inhibition [7] 1.41%

O=C(NCc1ccco1)c1ccc(S(=O)(=O)c2cccc(S(=O)(=O)N3CCOCC3)c2)cc1
inactive: growth inhibition [1] 19% | growth inhibition [2] 2.85% | viability increase [3] -4.28% | viability [4] 92.4% | viability [5] 87.1% | inhibition [6] 1.19% | RAM network inhibition [7] 3.8%

CC(=O)c1ccc(OCC(O)CN2C(C)(C)CC(O)CC2(C)C)cc1 (configuration not stated)
inactive: growth inhibition [1] -16.9% | growth inhibition [2] -12.3% | viability increase [3] 1.37% | viability [4] 105% | viability [5] 96.8% | inhibition [6] 1.66% | RAM network inhibition [7] 7.12%

COc1ccc(-c2nnc3ccc(SCC(=O)N4CCCCCC4)nn23)cc1OC
inactive: growth inhibition [1] 1.58% | growth inhibition [2] -3.42% | viability increase [3] -4.16% | viability [4] 103% | viability [5] 109% | inhibition [6] 0.615% | RAM network inhibition [7] 0.05%

COc1c(Cl)cc(-c2noc(C)c2C(=O)NCc2ccc3c(c2)OCO3)cc1Cl
inactive: growth inhibition [1] -16.4% | growth inhibition [2] -10.4% | viability increase [3] -1.08% | viability [4] 89% | viability [5] 84% | inhibition [6] 1.19% | RAM network inhibition [7] 4.27%

CC(C)c1cc(C(=O)Nc2ccc3c(c2)OCO3)no1
inactive: growth inhibition [1] -13.7% | growth inhibition [2] 4.26% | viability increase [3] -4.63% | viability [4] 94.2% | viability [5] 92.8% | inhibition [6] 1.88% | RAM network inhibition [7] 3.88%

Cc1nn(Cc2ccccc2)c(N)c1-c1ccccc1
inactive: growth inhibition [1] -8.39% | growth inhibition [2] -9.23% | viability increase [3] -0.57% | viability [4] 95.2% | viability [5] 87.1% | inhibition [6] 2.53% | RAM network inhibition [7] 2.53%

COc1ccc(C)cc1S(=O)(=O)NC1CCCCC1
inactive: growth inhibition [1] -9.02% | growth inhibition [2] -4.09% | viability increase [3] -0.23% | viability [4] 101% | viability [5] 101% | inhibition [6] 0.525% | RAM network inhibition [7] 6.79%

Cc1cc(Nc2ccc(Br)c(C)c2)n2nc(C)nc2n1
inactive: growth inhibition [1] -8.54% | growth inhibition [2] 4.61% | viability increase [3] -6.94% | viability [4] 80.9% | viability [5] 84.9% | inhibition [6] 0.65% | RAM network inhibition [7] 6.84%

CC1=CC(c2ccccc2)n2nc(NS(=O)(=O)c3ccc(C)cc3)nc2N1 (configuration not stated)
inactive: growth inhibition [1] -9.59% | growth inhibition [2] 5.79% | viability increase [3] -1.29% | viability [4] 100% | viability [5] 99.5% | inhibition [6] 0.09% | RAM network inhibition [7] 2.86%

O=C(O)CCC(C(=O)O)n1c(O)c(C2=c3ccccc3=NC2=O)sc1=S (configuration not stated)
inactive: growth inhibition [1] -5.76% | growth inhibition [2] -1.01% | viability increase [3] -4.54% | viability [4] 97.7% | viability [5] 95.3% | inhibition [6] 2.23% | RAM network inhibition [7] -0.11%

O=c1oc(-c2cccs2)nc2sc3c(c12)CCCCC3
inactive: growth inhibition [1] -8.22% | growth inhibition [2] -6.44% | viability increase [3] 1.51% | viability [4] 89% | viability [5] 80.3% | inhibition [6] 1.86% | RAM network inhibition [7] 4.13%

CC1(C)C(=O)OC(c2cc(Br)ccc2O)C(C)(C)C1=O (configuration not stated)
inactive: growth inhibition [1] -8.82% | growth inhibition [2] -1.84% | viability increase [3] -2.35% | viability [4] 90.2% | viability [5] 82.1% | inhibition [6] -0.355% | RAM network inhibition [7] 4.3%

O=C(O)C1C2C=CC(C2)C1C(=O)OCC1CCCO1 (configuration not stated)
inactive: growth inhibition [1] -6.31% | growth inhibition [2] 1.68% | viability increase [3] -1.53% | viability [4] 98.1% | viability [5] 94.8% | inhibition [6] 0.865% | RAM network inhibition [7] 1.34%

COc1ccc(C2C(C(=O)c3cccs3)=C(O)C(=O)N2c2nnc(C)s2)cc1OC (configuration not stated)
inactive: growth inhibition [1] -6.25% | growth inhibition [2] 9.11% | viability increase [3] 1.59% | viability [4] 102% | viability [5] 101% | inhibition [6] 1.33% | RAM network inhibition [7] 2.05%

Cc1cc2ccccc2n1CCNC(=O)C(C)(C)C
inactive: growth inhibition [1] 3.07% | growth inhibition [2] 7.19% | viability increase [3] -0.5% | viability [4] 96.6% | viability [5] 103% | inhibition [6] 1.72% | RAM network inhibition [7] -1.8%

O=C(CN1CCN(Cc2ccc(Cl)cc2)C1=O)NCCN1CCCC1
inactive: growth inhibition [1] 1.2% | growth inhibition [2] 9.72% | viability increase [3] -0.85% | viability [4] 107% | viability [5] 96.7% | inhibition [6] 1.54% | RAM network inhibition [7] 1.2%

COc1ccc2cc(CCNC(=O)C3CCCC3)c(=O)[nH]c2c1
inactive: growth inhibition [1] -6.89% | growth inhibition [2] -9.8% | viability increase [3] -0.27% | viability [4] 109% | viability [5] 98.5% | inhibition [6] 1.08% | RAM network inhibition [7] 0.21%

COc1ccc(N2C(=O)C3CCCN3C2c2ccccc2)cc1 (configuration not stated)
inactive: growth inhibition [1] 4.01% | growth inhibition [2] -9.51% | viability increase [3] -0.65% | viability [4] 102% | viability [5] 101% | inhibition [6] 1.87% | RAM network inhibition [7] -0.32%

CC(=O)c1ccc(OCC(C)C)c(CC(C(N)=O)C(N)=O)c1
inactive: growth inhibition [1] 1.42% | growth inhibition [2] -5.6% | viability increase [3] -1.7% | viability [4] 108% | viability [5] 96.1% | inhibition [6] 1.66% | RAM network inhibition [7] -0.2%

CCC(C)Sc1nnc(Cc2cc(=O)[nH]c(=O)[nH]2)n1-c1ccc(OC)cc1 (configuration not stated)
inactive: growth inhibition [1] 5.64% | growth inhibition [2] -6.83% | viability increase [3] -0.09% | viability [4] 104% | viability [5] 102% | inhibition [6] 0.295% | RAM network inhibition [7] 2.22%

N#Cc1ccc(OCCN2C(=O)NC3(CCSC3)C2=O)cc1 (configuration not stated)
inactive: growth inhibition [1] -2.65% | growth inhibition [2] -19% | viability increase [3] -1.88% | viability [4] 101% | viability [5] 94.4% | inhibition [6] 0.975% | RAM network inhibition [7] 0.56%

CCCc1cc(C(=O)Nc2cccc(C(C)=O)c2)no1
inactive: growth inhibition [1] -4.86% | growth inhibition [2] 1.98% | viability increase [3] 0.44% | viability [4] 104% | viability [5] 92.3% | inhibition [6] 1.75% | RAM network inhibition [7] 2.91%
